# Published values from different studies.
# Protocols differ between the studies behind these lines.
# Cell line: A549
# Effect on: cell growth or viability
SMILES,assay,conditions,IC50 [µM]
C/C(=N\CCNCC/N=C(\C)c1c(O)c2ccccc2oc1=O)c1c(O)c2ccccc2oc1=O,MTT,48 h,8.75
COC(=O)c1cc(C(C)=NNc2nc(-c3cccc4cc[nH]c34)cs2)ccc1O,MTT,96 h,92.3
O=C(NCCc1ccccc1)Nc1nc2cc(-c3ccc4ncn(CCN5CCOCC5)c(=O)c4c3)ccc2s1,MTT,72 h,4.92
CNCc1cc(OC)cc2c1CN(c1cccc(-c3nncn3C(C)CC(F)(F)F)n1)C2=O (centres unmarked),CCK-8,,> 10
CC(C)[C@@H]1NC(=O)[C@@H](CCCNC(=N)N)NC(=O)[C@H]([C@@H](C)O)NC(=O)[C@@H](CCCN)NC(=O)[C@H](Cc2ccccc2)NC(=O)[C@@H](Cc2ccc(O)cc2)NC1=O,ATP luminescence,,> 100
CCCCn1cnc2ccc(-c3ccc(NC(=O)Nc4ccc(Cl)cc4)nc3)cc2c1=O,CCK-8,72 h,> 10
NNc1nc2c(Cl)cc(Cl)cc2c(=O)n1-c1ccc(Cl)cc1,MTT,48 h,25.9
[NH2][Pt]([NH2])([Cl])[Cl],MTT,48 h,27.2
CN1CCC(NC2CCc3[nH]c4c(C(N)=O)ccc(-c5ccccc5Cl)c4c3C2)CC1 (centres unmarked),,96 h,0.0301
O=C(NO)Nc1nc2c(Cl)cc(Cl)cc2c(=O)n1-c1ccc(Cl)cc1,MTT,48 h,> 200
C(=N\Nc1cc(N/N=C/c2ccc3ccccc3n2)ncn1)/c1ccc2ccccc2n1,MTT,48 h,16.7
O=C(O)c1ccc(NCc2ccc(Cl)cc2)cc1,resazurin,72 h,> 100
O=C(Nc1ccc(-c2ccc3ncn(Cc4ccccc4)c(=O)c3c2)cn1)C1CCCC1,CCK-8,72 h,> 10
CN(C)CCn1cnc2ccc(-c3ccc4sc(NC(=O)Nc5ccc(F)cc5)nc4c3)cc2c1=O,MTT,72 h,0.98
COc1ccc(C=NNC(=O)c2cc(-c3ccccc3)n(-c3ccc(S(N)(=O)=O)cc3)n2)cc1OC,fluorescence,48 h,15.5
Cc1ccc(C(=O)Nc2ccc(-c3ccc4ncn(Cc5ccccc5)c(=O)c4c3)cn2)cc1,CCK-8,72 h,> 10
OC1CCN(c2ccc(/C=N/NC(=S)Nc3ccccc3)cc2)CC1,MTT,24 h,3.77
CCCCC(=O)Nc1cc(C)c(-c2ccc3ncn(CCC)c(=O)c3c2)cn1,CCK-8,72 h,> 10
CC(C)CNC(=S)N/N=C/c1cccc2cc3ccccc3nc12,MTT,48 h,> 50
CCCCn1cnc2ccc(-c3ccc(NC(=O)NCc4ccccc4)nc3)cc2c1=O,CCK-8,72 h,0.38
COc1cccc(CNc2ccc(C(=O)O)cc2)c1OC,resazurin,72 h,> 100
CCCCn1cnc2ccc(-c3ccc(NC(=O)C4CCCCC4)nc3)cc2c1=O,CCK-8,72 h,1.28
O=C(Nc1ccc(Br)cc1)Nc1nc2cc(-c3ccc4ncn(Cc5ccccc5)c(=O)c4c3)ccc2s1,MTT,72 h,> 20
